Legend:
Format in all cases: functional
DU-145 = test: Antiproliferative activity against human DU145 cells assessed as reduction in cell growth incubated for 96 hrs by propidium iodide based 2D monolayer assay; settings: DU-145, 96 h
Outline: (§1)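 After 24 h recovery, compound in medium or medium alone (control wells) was added at 10 half-log concentrations from 0.0032 to 100 µM, in triplicate, with at most 0.3% DMSO. After 96 h, wells were PBS-washed, stained with 7 µg/ml PI and 0.1% Triton X-100, and fluorescence read at 530/620 nm. IC50 came from a 4-parameter fit, geometric mean.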

CWR22R = test: Antiproliferative activity against human 22Rv1 cells assessed as reduction in cell growth incubated for 96 hrs by propidium iodide based 2D monolayer assay; settings: 22Rv1, 96 h; outline: as §1
LNCaP = test: Antiproliferative activity against human LNCAP cells assessed as reduction in cell growth incubated for 96 hrs by propidium iodide based 2D monolayer assay; outline: as §1
VCaP = test: Antiproliferative activity against human VCaP cells assessed as reduction in cell growth incubated for 96 hrs by propidium iodide based 2D monolayer assay
Outline: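 VCaP cells in RPMI 1640 with 10% FCS at 37 °C, 5% CO2, seeded 4,000–20,000 cells/well and left 24 h before dosing. Compounds from DMSO stocks were diluted in half-log steps in medium, 10 concentrations 0.0032–100 μM, triplicate wells, max 0.3% DMSO. After 96 h, cells were washed, stained with 7 μg/ml propidium iodide plus 0.1% Triton X-100 for 1–2 h at room temperature, and fluorescence read at ex 530/em 620 nm.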

SMILES: CC(O)(CS(=O)(=O)c1ccccc1OC(F)(F)F)C(=O)Nc1cccc(S(F)(F)(F)(F)F)c1 (racemic)
- IC50 (DU-145): 29.1 µM
- IC50 (CWR22R): 17.1 µM
- IC50 (LNCaP): 9 µM
- IC50 (VCaP): 13.9 µM

Reference: ChEMBL document CHEMBL4364301 (Eur J Med Chem, 2019)
